Data from publication PMC3902791 (Molecular imaging and biology : MIB : the official …, 2012).

What was measured:
[1] = assay type: in vivo, rhesus macaques
Procedure, shortened: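 Six rhesus macaques (3 female, 3 male), fasted overnight, under isoflurane anaesthesia, received test compound i.v. at 165.4 ± 28.5 MBq (21.8±5.9 MBq/kg) in 5 mL over 2 min. Venous samples (0.5 mL) were taken from the second saphenous cannula at 10, 20, 40, 60, 90 s and 2–180 min. Radioactivity in whole blood and plasma was gamma-counted and expressed as %ID/mL.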

[2] = Radio-HPLC analysis of radiolabeled metabolites in blood plasma and urine; assay type: in vivo, rhesus macaques
Procedure, shortened: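 Plasma was ultrafiltered, then run on radio-HPLC (Supelcogel C-610H column, 20 mM phosphoric acid, 0.5 mL/min, UV plus radioactivity detection). Peaks were identified with cold fluorocitrate and fluoride standards, and fractions were taken from peak areas. Urine was collected by Foley catheter, which was clamped until after the second whole-body scan. It was collected at 120–150 min, gamma-counted and analysed by the same HPLC.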

[3] = Humanized time-integrated activity coefficients; assay type: in vivo, rhesus macaques
Procedure, shortened: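 Six rhesus macaques (3 female, 3 male) received the radiolabelled test compound intravenously, followed by whole-body PET/CT. Organ activity came from 3D VOIs drawn on PET images. Time–activity curves were fitted mono-exponentially, or by a linear fit of log activity for one animal with two scans. Coefficients were scaled by human/macaque whole-body-normalised organ mass ratios, using CT-derived macaque organ masses and the OLINDA/EXM 73.7-kg adult male model.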

[4] = Dynamic and whole-body PET imaging of pharmacokinetics and biodistribution; assay type: in vivo, rhesus macaques; settings: PET
Procedure, shortened: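 ECAT HR+ scanner; 10-min transmission scan, then i.v. radiotracer (165.4 ± 28.5 MBq). Lower thorax to upper abdomen was imaged dynamically for 0–30 min in 2D mode, 29 frames (20×15 s, 5×1 min, 4×5 min). Three whole-body static scans followed at 40, 100 and 170 min (3-min transmission, 5-min emission, 4–5 beds). OSEM reconstruction with attenuation, scatter, random and dead-time correction. 3D VOIs gave organ %ID/g time–activity curves.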

O=C(O)C[18F] [^18F-FACE, ^18F-fluoroacetate]
blood clearance half-time, fast phase ([1]; i.v., bi-exponential, fast phase between 3 and 18 min): 4 min
blood clearance half-time, slow phase ([1]; i.v., bi-exponential, slow phase until 180 min): 250 min
partition of radioactivity in the blood: plasma ([1]; stable throughout the study): 70%
partition of radioactivity in the blood: red blood cells ([1]; stable throughout the study): 30%
^18F-fluorocitrate anabolite ([2]; 3-h study): not detectable
fraction of total radioactivity in urine as ^18F-FACE ([2]; urine collected at 120–150 min): 72.4%
fraction of total radioactivity in urine as ^18F-fluoride ([2]; urine collected at 120–150 min): 27.6%
Humanized residence time, Gall bladder ([3]; All, Mean±SD): 0.011 ± 0.005 h
Humanized residence time, Heart ([3]; All, Mean±SD): 0.034 ± 0.017 h
Humanized residence time, Intestines ([3]; All, Mean±SD): 0.319 ± 0.134 h
Humanized residence time, Kidneys ([3]; All, Mean±SD): 0.044 ± 0.013 h
Humanized residence time, Liver ([3]; All, Mean±SD): 0.209 ± 0.171 h
Humanized residence time, Remainder of body ([3]; All, Mean±SD): 1.751 ± 0.363 h
Humanized residence time, Gall bladder ([3]; Female, Mean±SD): 0.016 ± 0.002 h
Humanized residence time, Heart ([3]; Female, Mean±SD): 0.024 ± 0.013 h
Humanized residence time, Kidneys ([3]; Female, Mean±SD): 0.041 ± 0.016 h
Humanized residence time, Liver ([3]; Female, Mean±SD): 0.132 ± 0.082 h
Humanized residence time, Remainder of body ([3]; Female, Mean±SD): 1.724 ± 0.549 h
Humanized residence time, Gall bladder ([3]; Male, Mean±SD): 0.007 ± 0.002 h
Humanized residence time, Heart ([3]; Male, Mean±SD): 0.043 ± 0.016 h
Humanized residence time, Intestines ([3]; Male, Mean±SD): 0.400 ± 0.154 h
Humanized residence time, Kidneys ([3]; Male, Mean±SD): 0.047 ± 0.012 h
Humanized residence time, Liver ([3]; Male, Mean±SD): 0.287 ± 0.220 h
Humanized residence time, Remainder of body ([3]; Male, Mean±SD): 1.778 ± 0.159 h
Humanized residence time, Gall bladder ([3]; animal 1, male): 0.006 h
Humanized residence time, Heart ([3]; animal 1, male): 0.048 h
Humanized residence time, Kidneys ([3]; animal 1, male): 0.061 h
Humanized residence time, Liver ([3]; animal 1, male): 0.505 h
Humanized residence time, Remainder of body ([3]; animal 1, male): 1.706 h
Humanized residence time, Intestines ([3]; animal 1, male, assigned in thirds to small, upper large, lower large intestine): 0.235 h
Humanized residence time, Gall bladder ([3]; animal 2, male): 0.009 h
Humanized residence time, Heart ([3]; animal 2, male): 0.057 h
Humanized residence time, Intestines ([3]; animal 2, male): 0.426 h
Humanized residence time, Kidneys ([3]; animal 2, male): 0.038 h
Humanized residence time, Liver ([3]; animal 2, male): 0.290 h
Humanized residence time, Remainder of body ([3]; animal 2, male): 1.668 h
Humanized residence time, Heart ([3]; animal 3, male): 0.025 h
Humanized residence time, Intestines ([3]; animal 3, male): 0.540 h
Humanized residence time, Kidneys ([3]; animal 3, male): 0.043 h
Humanized residence time, Liver ([3]; animal 3, male): 0.065 h
Humanized residence time, Remainder of body ([3]; animal 3, male): 1.960 h
Humanized residence time, Gall bladder ([3]; animal 4, female): 0.017 h
Humanized residence time, Heart ([3]; animal 4, female): 0.039 h
Humanized residence time, Intestines ([3]; animal 4, female): 0.261 h
Humanized residence time, Kidneys ([3]; animal 4, female): 0.032 h
Humanized residence time, Liver ([3]; animal 4, female): 0.226 h
Humanized residence time, Remainder of body ([3]; animal 4, female): 1.138 h
Humanized residence time, Gall bladder ([3]; animal 5, female): 0.014 h
Humanized residence time, Heart ([3]; animal 5, female): 0.016 h
Humanized residence time, Intestines ([3]; animal 5, female): 0.256 h
Humanized residence time, Kidneys ([3]; animal 5, female): 0.059 h
Humanized residence time, Liver ([3]; animal 5, female): 0.078 h
Humanized residence time, Remainder of body ([3]; animal 5, female): 1.804 h
Humanized residence time, Heart ([3]; animal 6, female): 0.017 h
Humanized residence time, Intestines ([3]; animal 6, female): 0.196 h
Humanized residence time, Kidneys ([3]; animal 6, female): 0.030 h
Humanized residence time, Liver ([3]; animal 6, female): 0.093 h
Humanized residence time, Remainder of body ([3]; animal 6, female): 2.228 h
accumulation in the myocardium [4]: Some accumulation
